Measurements as given in ChEMBL document CHEMBL1137451, “Synthesis and evaluation of antifungal properties of a series of the novel 2-amino-5-oxo-4-phenyl-5,6,7,8-tetrahydroquinoline-3-carbonitrile and its analogues” (Bioorg Med Chem, 2007).
≈ marks a conversion by molar mass, not a printed value. Calls of active or inactive are those of the source. The calls are words filed in the database; no cut-off is given here.

Experiments:
[1] = system: Candida albicans; experiment: Antifungal activity against Candida albicans 1 after 24 hrs by disc diffusion method; format: functional
Method in brief: (§1)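 Disc diffusion on Candida albicans strains 1 and 2 (yeast suspension), Fusarium oxysporum strains 1 and 2 and Mucor sp. (mycelial suspension), spread on YPG or PDA agar. Compound at graded amounts per filter-paper disc, 28 °C for 24 h. MIC taken as the lowest amount giving a 2 mm inhibition zone. Controls: 50% v/v DMSO vehicle, cycloheximide, amphotericin B.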

[2] = system: Fusarium oxysporum; experiment: Antifungal activity against Fusarium oxysporum 2 after 24 hrs by disc diffusion method; format: functional; method in brief: as §1
[3] = system: Mucor; experiment: Antifungal activity against Mucor at 60 ug/disc after 24 hrs by disc diffusion method; format: functional; conditions: read-out: IZ
Method in brief: (§2)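 Yeast suspensions (C. albicans strains 1, 2) and mycelial suspensions (F. oxysporum strains 1, 2; Mucor sp.) spread on YPG (0.3% yeast extract, 0.5% peptone, 1% glucose) or PDA agar. Compound applied on filter-paper discs at the stated amount; 28 °C, 24 h. Read-out is inhibition zone diameter. Controls: 50% v/v DMSO vehicle, cycloheximide, amphotericin B.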

[4] = system: Mucor; experiment: Antifungal activity against Mucor at 100 ug/disc after 24 hrs by disc diffusion method; format: functional; conditions: read-out: IZ; method in brief: as §2
[5] = system: Candida albicans; experiment: Antifungal activity against Candida albicans 2 at 40 ug/disc after 24 hrs by disc diffusion method; format: functional; conditions: for zone of inhibition at 40 µg/disc: read-out: IZ; method in brief: as §2
[6] = system: Fusarium oxysporum; experiment: Antifungal activity against Fusarium oxysporum 1 at 100 ug/disc after 24 hrs by disc diffusion method; format: functional; conditions: read-out: IZ; method in brief: as §2
[7] = system: Fusarium oxysporum; experiment: Antifungal activity against Fusarium oxysporum 1 after 24 hrs by disc diffusion method; format: functional; method in brief: as §1
[8] = system: Mucor; experiment: Antifungal activity against Mucor at after 24 hrs by disc diffusion method; format: functional; method in brief: as §1
[9] = system: Candida albicans; experiment: Antifungal activity against Candida albicans 2 after 24 hrs by disc diffusion method; format: functional; method in brief: as §1
[10] = system: Candida albicans; experiment: Antifungal activity against Candida albicans 1 at 60 ug/disc after 24 hrs by disc diffusion method; format: functional; conditions: read-out: IZ; method in brief: as §2
[11] = system: Candida albicans; experiment: Antifungal activity against Candida albicans 2 at 60 ug/disc after 24 hrs by disc diffusion method; format: functional; conditions: read-out: IZ; method in brief: as §2
[12] = system: Benjaminiella poitrasii; experiment: Inhibition of yeast hypha transition at 20 ug/mL after 4 hrs
[13] = system: Fusarium oxysporum; experiment: Antifungal activity against Fusarium oxysporum 2 at 60 ug/disc after 24 hrs by disc diffusion method; format: functional; conditions: read-out: IZ; method in brief: as §2
[14] = system: Candida albicans; experiment: Antifungal activity against Candida albicans 2 at 100 ug/disc after 24 hrs by disc diffusion method; format: functional; conditions: read-out: IZ; method in brief: as §2
[15] = system: Fusarium oxysporum; experiment: Antifungal activity against Fusarium oxysporum 2 at 40 ug/disc after 24 hrs by disc diffusion method; format: functional; conditions: for zone of inhibition at 40 µg/disc: read-out: IZ; method in brief: as §2
[16] = system: Fusarium oxysporum; experiment: Antifungal activity against Fusarium oxysporum 2 at 100 ug/disc after 24 hrs by disc diffusion method; format: functional; conditions: read-out: IZ; method in brief: as §2
[17] = system: Benjaminiella poitrasii; experiment: Inhibition of Benjaminiella poitrasii chitin synthase at 4 ug/mL
Method in brief: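 Chitin synthase from Benjaminiella poitrasii measured with and without compound at 4 µg/ml, using a non-radioactive chitin synthase assay. Nikkomycin Z used as reference.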

[18] = system: Mucor; experiment: Antifungal activity against Mucor at 40 ug/disc after 24 hrs by disc diffusion method; format: functional; method in brief: as §2
[19] = system: Candida albicans; experiment: Antifungal activity against Candida albicans 1 at 40 ug/disc after 24 hrs by disc diffusion method; format: functional; conditions: for zone of inhibition at 40 µg/disc: read-out: IZ; method in brief: as §2
[20] = system: Fusarium oxysporum; experiment: Antifungal activity against Fusarium oxysporum 1 at 40 ug/disc after 24 hrs by disc diffusion method; format: functional; conditions: for zone of inhibition at 40 µg/disc: read-out: IZ; method in brief: as §2
[21] = system: Fusarium oxysporum; experiment: Antifungal activity against Fusarium oxysporum 1 at 60 ug/disc after 24 hrs by disc diffusion method; format: functional; conditions: read-out: IZ; method in brief: as §2
[22] = system: Candida albicans; experiment: Antifungal activity against Candida albicans 1 at 100 ug/disc after 24 hrs by disc diffusion method; format: functional; conditions: read-out: IZ; method in brief: as §2
[23] = system: MCF7; experiment: Antiproliferative activity against human MCF7 cells at 1 mg/mL assessed as cell viability by MTT assay; format: functional, cell-based
Method in brief: (§3)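 Hep3B or MCF-7 cells in MEM with 10% heat-inactivated FBS at 37 °C, 5% CO2, seeded 10,000/well and left to adhere 24 h. Exposed 48 h to compound diluted from 4 mg/ml DMSO stock, then 24 h in fresh medium. MTT (1 mg/ml, 4 h), formazan dissolved in 2-propanol, read at 570 nm (630 nm reference). DMSO-only wells set as 100% growth; triplicates.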

[24] = system: Hep 3B2; experiment: Antiproliferative activity against human Hep3B cells upto 400 ug/mL assessed as cell viability by MTT assay; format: functional, cell-based; method in brief: as §3
[25] = system: MCF7; experiment: Antiproliferative activity against human MCF7 cells assessed as cell viability by MTT assay; format: functional, cell-based
Method in brief: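 MCF-7 cells in MEM with 10% FBS, 37 °C, 5% CO2, seeded 10,000/well, adhered 24 h. Treated 48 h at 0, 1, 10, 100, 1000 or 2000 µg/ml (DMSO stock diluted in medium), then 24 h recovery. MTT 4 h, 2-propanol solubilisation, A570 against 630 nm. DMSO carrier set as 100% growth; IC50 taken from the dose curve; triplicates.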

[26] = system: Hep 3B2; experiment: Antiproliferative activity against human Hep3B cells at 1 mg/mL assessed as cell viability by MTT assay; format: functional, cell-based; method in brief: as §3

| SMILES | MIC [1] [µg/disc] | MIC [2] [µg/disc] | zone of inhibition at 60 µg/disc [3] [mm] | zone of inhibition at 100 µg/disc [4] [mm] | zone of inhibition at 100 µg/disc [6] [mm] | MIC [7] [µg/disc] | MIC [8] [µg/disc] | MIC [9] [µg/disc] | zone of inhibition at 60 µg/disc [10] [mm] | zone of inhibition at 60 µg/disc [11] [mm] | inhibition at 20 µg/mL [12] [%] | zone of inhibition at 60 µg/disc [13] [mm] | zone of inhibition at 100 µg/disc [14] [mm] | zone of inhibition at 100 µg/disc [16] [mm] | inhibition [17] [%] | zone of inhibition at 60 µg/disc [21] [mm] | zone of inhibition at 100 µg/disc [22] [mm] | zone of inhibition at 40 µg/disc [5] [mm] | Activity [18] | zone of inhibition at 40 µg/disc [19] [mm] | also measured |
| --- | --- | --- | --- | --- | --- | --- | --- | --- | --- | --- | --- | --- | --- | --- | --- | --- | --- | --- | --- | --- | --- |
| N#Cc1c(N)nc2c(c1-c1cccc(N)c1)C(=O)CCC2 | 60 | 40 | 7 | 10 | 5 | 40 | 40 | 60 | 3 | 3 | 95 | 3 | 6 | 5 | 76 | 3 | 6 | – | – | – | Activity [5]: inactive; zone of inhibition at 40 µg/disc [15]: 2 mm; zone of inhibition at 40 µg/disc ([18]; read-out: IZ): 5 mm; Activity [19]: inactive; zone of inhibition at 40 µg/disc [20]: 2 mm |
| N#Cc1c(N)nc2c(c1-c1ccc(F)cc1)C(=O)CCC2 | 40 | 40 | 9 | 12 | 7 | 40 | 60 | 40 | 4 | 4 | 95 | 3 | 6 | 7 | 81 | 3 | 6 | 2 | inactive | 2 | Activity [15]: inactive; Activity [20]: inactive |
| N#Cc1c(N)nc2c(c1-c1ccc(Cl)cc1)C(=O)CCC2 | 40 | 60 | 7 | 10 | 7 | 60 | 60 | 40 | 3 | 3 | 95 | 4 | 5 | 7 | 81 | 4 | 5 | 2 | inactive | 2 | Activity [15]: inactive; Activity [20]: inactive |
| N#Cc1c(N)nc2c(c1-c1cccc([N+](=O)[O-])c1)C(=O)CCC2 | 40 | 20 | 9 | 15 | 7 | 20 | 60 | 40 | 4 | 4 | 85 | 4 | 7 | 7 | 81 | 4 | 7 | 3 | inactive | 3 | Activity [23]: Toxic; Activity [24]: Non-toxic; IC50 [25]: 293 µg/mL (≈ 952 µM); Activity [26]: Toxic; zone of inhibition at 40 µg/disc [15]: 3 mm; zone of inhibition at 40 µg/disc [20]: 3 mm |
